Published values of several laboratories.
Compare with care: the assays were run in different laboratories.
RAF1 Y340D/Y341D: RAF proto-oncogene serine/threonine-protein kinase (RAF1, Homo sapiens, UniProt P04049, Y340D/Y341D)
RAF1: RAF proto-oncogene serine/threonine-protein kinase (RAF1, Homo sapiens, UniProt P04049)

Structure (SMILES) | target | assay | setting | quantity | value
C#Cc1n[nH]c2c(-c3cn([C@@H](C)c4ccccc4)c(=O)[nH]c3=O)cc(F)cc12 | RAF1 Y340D/Y341D | enzyme activity, inhibitor | 0.1 µM | inhibition | 4.4%
Cn1cc(-c2cc(F)cc(N3CCn4c(cc5c4CCCC5)C3=O)c2CO)cc(Nc2ccc(N3CCN(C4COC4)CC3)cn2)c1=O | RAF1 Y340D/Y341D | enzyme activity, inhibitor | 0.1 µM | inhibition | 5%
O=c1[nH]c2ccccc2n1C1CCN(Cc2ccc(-c3[nH]c4cc5ncnc5cc4nc3-c3ccccc3)cc2)CC1 | RAF1 | cell-free assay | 0.5 µM | remaining signal | 94.7%
C#Cc1n[nH]c2c(-c3cn(C(C)c4ccccn4)c(=O)[nH]c3=O)cc(F)cc12 (stereo not shown) | RAF1 Y340D/Y341D | enzyme activity, inhibitor | 1 µM | inhibition | 15.5%
Cn1cncc1[C@](O)(COc1ccc(C#N)cc1-c1ccc(OC(F)(F)F)cc1)c1ccc(C#N)cc1 | RAF1 | cell-free assay, competition with immobilised ligand | 1 µM | remaining binding | 100%
COc1ncccc1-c1cnn2ccc(N3CCN(C(=O)OC(C)C)CC3)nc12 | RAF1 | binding, competition with immobilised ligand | 1 µM | remaining binding | 60%
Cn1cc(-c2cccc(N3CCc4c(sc5c4CC(C)(C)C5)C3=O)c2CO)cc(Nc2ccncn2)c1=O | RAF1 Y340D/Y341D | enzyme activity, inhibitor | 1 µM | inhibition | 10%
Nc1ncc(-c2nc(N3CCOCC3)nc(N3CCOCC3)n2)c(C(F)F)n1 | RAF1 | binding, competition with immobilised ligand | 10 µM | remaining binding | 98%
CC(C)(C)c1cc(C=C(C#N)C#N)cc(Br)c1O | RAF1 | enzyme activity, inhibitor | 0.5 µM | remaining activity | 104%
Cc1nn(C)cc1-c1nc2c(N3CCN(Cc4ccc(Cl)cc4)CC3)c(Cl)cnc2[nH]1 | RAF1 | binding, competition with immobilised ligand | 1 µM | remaining binding | 69%
